From ChEMBL document CHEMBL1148752, “Dopamine/serotonin receptor ligands. 16.(1) Expanding dibenz[d,g]azecines to 11- and 12-membered homologues. Interaction with dopamine D(1)-D(5) receptors” (J Med Chem, 2007) come the findings set out here.

One may read the Ki as a dissociation constant, usually derived from enzyme kinetics or from competition with a known ligand. Read a high Ki as weaker binding.

In assay [1] the target is D(1B) dopamine receptor (Homo sapiens, UniProt P21918). The assay is described as follows: Displacement of [3H]SCH 23390 from human dopamine D5 receptor expressed in HEK293 cells. Format: cell-based.
In assay [2] the target is D(2) dopamine receptor (Homo sapiens, UniProt P14416). The assay is described as follows: Displacement of [3H]spiperone from human dopamine D2L receptor expressed in HEK293 cells. The class given is cell-based. The procedure, abridged:
(§1)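 Competition binding at cloned human receptors of the D2 family with [3H]spiperone as radioligand; test ligand displacement expressed as Ki.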

Assay [3] deals with D(3) dopamine receptor (Homo sapiens, UniProt P35462). The assay can be described thus: Displacement of [3H]spiperone from human dopamine D3 receptor expressed in CHO cells. The class given is cell-based. The procedure, abridged:
as §1
(Loss of bound radioactivity is the signal in a displacement assay; it reports binding, not function.)

Assay [4] deals with T1, D(4) dopamine receptor (Homo sapiens, UniProt P21917).
T1 sequence (P21917 whole entry): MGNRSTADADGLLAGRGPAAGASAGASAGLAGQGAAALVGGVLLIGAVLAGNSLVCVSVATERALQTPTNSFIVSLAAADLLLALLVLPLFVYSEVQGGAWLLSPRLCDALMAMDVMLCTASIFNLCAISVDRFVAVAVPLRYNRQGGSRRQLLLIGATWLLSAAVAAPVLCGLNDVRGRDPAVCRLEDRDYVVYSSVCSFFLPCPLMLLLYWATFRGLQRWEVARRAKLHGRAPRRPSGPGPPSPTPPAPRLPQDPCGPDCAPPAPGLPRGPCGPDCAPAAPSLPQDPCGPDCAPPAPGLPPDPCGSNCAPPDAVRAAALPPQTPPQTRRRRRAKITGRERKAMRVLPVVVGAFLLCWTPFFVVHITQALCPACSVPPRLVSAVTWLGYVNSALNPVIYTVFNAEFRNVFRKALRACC
The assay can be described thus: Displacement of [3H]spiperone from human dopamine D4.4 receptor expressed in CHO cells. The class given is cell-based. The procedure, abridged:
as §1

Assay [5] has as its target D(1A) dopamine receptor (Homo sapiens, UniProt P21728). The assay can be described thus: Displacement of [3H]SCH 23390 from human dopamine D1 receptor. The procedure, abridged:
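Competition binding at cloned human receptors of the D1 family with [3H]SCH 23390 as radioligand; test ligand displacement expressed as Ki.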

Sequence of D(3) dopamine receptor (P35462 whole entry): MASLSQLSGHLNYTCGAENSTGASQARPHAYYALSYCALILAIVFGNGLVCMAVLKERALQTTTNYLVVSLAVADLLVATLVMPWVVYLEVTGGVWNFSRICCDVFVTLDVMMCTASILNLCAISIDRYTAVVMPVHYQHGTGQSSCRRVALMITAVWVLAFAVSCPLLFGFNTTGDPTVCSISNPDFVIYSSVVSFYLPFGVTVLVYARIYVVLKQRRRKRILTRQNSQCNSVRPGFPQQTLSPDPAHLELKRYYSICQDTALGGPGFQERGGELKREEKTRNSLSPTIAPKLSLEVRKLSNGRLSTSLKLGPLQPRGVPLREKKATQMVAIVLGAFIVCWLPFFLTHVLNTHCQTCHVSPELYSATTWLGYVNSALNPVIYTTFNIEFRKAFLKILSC
Sequence of D(1B) dopamine receptor (P21918 whole entry): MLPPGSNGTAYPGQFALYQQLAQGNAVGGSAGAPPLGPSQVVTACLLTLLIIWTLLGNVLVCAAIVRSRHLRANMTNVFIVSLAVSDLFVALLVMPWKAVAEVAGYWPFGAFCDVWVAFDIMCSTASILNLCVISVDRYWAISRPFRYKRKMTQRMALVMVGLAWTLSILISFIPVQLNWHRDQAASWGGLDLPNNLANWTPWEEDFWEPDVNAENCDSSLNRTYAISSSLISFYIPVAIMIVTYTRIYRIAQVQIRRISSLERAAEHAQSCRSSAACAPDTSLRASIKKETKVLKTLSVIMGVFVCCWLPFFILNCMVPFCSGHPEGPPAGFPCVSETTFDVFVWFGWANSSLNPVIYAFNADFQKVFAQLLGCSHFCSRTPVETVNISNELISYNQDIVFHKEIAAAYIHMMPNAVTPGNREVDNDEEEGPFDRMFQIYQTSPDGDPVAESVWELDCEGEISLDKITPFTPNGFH
Sequence of D(2) dopamine receptor (P14416 whole entry): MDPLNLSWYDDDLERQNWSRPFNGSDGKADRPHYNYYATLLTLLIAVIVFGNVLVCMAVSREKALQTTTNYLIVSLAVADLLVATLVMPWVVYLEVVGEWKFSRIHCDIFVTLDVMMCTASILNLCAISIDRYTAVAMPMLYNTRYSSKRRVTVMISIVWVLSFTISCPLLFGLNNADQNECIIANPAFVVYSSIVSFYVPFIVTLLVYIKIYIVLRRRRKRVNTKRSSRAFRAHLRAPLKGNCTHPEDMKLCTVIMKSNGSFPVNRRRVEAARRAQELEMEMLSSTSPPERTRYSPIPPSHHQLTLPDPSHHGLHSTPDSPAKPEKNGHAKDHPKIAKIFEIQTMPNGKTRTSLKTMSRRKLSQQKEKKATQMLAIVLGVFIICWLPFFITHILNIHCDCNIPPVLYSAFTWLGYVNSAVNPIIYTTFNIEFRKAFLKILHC
Sequence of D(1A) dopamine receptor (P21728 whole entry): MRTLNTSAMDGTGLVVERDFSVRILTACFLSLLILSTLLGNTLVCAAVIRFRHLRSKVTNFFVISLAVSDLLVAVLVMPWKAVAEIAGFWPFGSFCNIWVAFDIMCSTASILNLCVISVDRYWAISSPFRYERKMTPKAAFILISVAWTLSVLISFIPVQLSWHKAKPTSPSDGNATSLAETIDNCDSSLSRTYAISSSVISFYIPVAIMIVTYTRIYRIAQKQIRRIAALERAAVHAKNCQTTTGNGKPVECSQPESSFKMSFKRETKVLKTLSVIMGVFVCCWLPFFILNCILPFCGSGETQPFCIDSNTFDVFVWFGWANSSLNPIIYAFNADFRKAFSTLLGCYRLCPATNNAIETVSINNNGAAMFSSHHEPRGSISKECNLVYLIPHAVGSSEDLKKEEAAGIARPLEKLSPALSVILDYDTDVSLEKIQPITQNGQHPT

`CN1CCCc2ccccc2Cc2ccc(O)cc2CC1`: the Ki was 9.8 nM in assay [1]; 74 nM in assay [2]; 100 nM in assay [3]; 60.1 nM in assay [4]; 3.2 nM in assay [5].
For `COc1ccc2c(c1)CCCN(C)CCCc1ccccc1C2` the same measures were 53 nM, 172 nM, 1350 nM, 2870 nM and 23.5 nM.
As to `COc1ccc2c(c1)Cc1ccccc1CCCN(C)CC2`, the inhibitory constant (Ki) in assay [1] amounted to 75 nM; in assay [2], 1400 nM; in assay [3], 23900 nM; in assay [4] it was 2760 nM; in assay [5], 137 nM.
For `COc1ccc2c(c1)CCN(C)CCCc1ccccc1C2` the same measures were 4.6 nM, 87 nM, 507 nM, 271 nM and 18.5 nM.
Turning to `COc1ccc2c(c1)CCN(C)CCc1ccccc1C2`, the Ki in assay [1] amounted to 54 nM.
Turning to `CN1CCCc2cc(O)ccc2Cc2ccccc2CC1`, the inhibitory constant (Ki) in assay [1] came out at 17 nM; in assay [2], 518 nM; in assay [3], 6120 nM; in assay [4] it was 2260 nM; in assay [5], 13.9 nM.
For `COc1ccc2c(c1)CCCN(C)CCc1ccccc1C2` the same measures were 55 nM, 25 nM, 3140 nM, 1100 nM and 29.4 nM.
For `CN1CCCc2ccccc2Cc2ccc(O)cc2CCC1` the same measures were 95 nM, 382 nM, 3960 nM, 422 nM and 83 nM.
Regarding `COc1cc2c(cc1Cl)CCN1CCCc3ccccc3C21` (stereo unspecified), the inhibition constant (Ki) in assay [1], in assay [2], in assay [3], in assay [4] and in assay [5] was > 10000 nM throughout.
Regarding `CN1CCCc2ccccc2Cc2cc(O)ccc2CC1`, the Ki in assay [1] was found to be 69 nM; in assay [2] it was 63 nM; in assay [3], 776 nM; in assay [4] it was 3750 nM; in assay [5], 70 nM.
For the compound `Oc1ccc2c(c1)CCCNCCc1ccccc1C2`, the inhibitory constant (Ki) in assay [1] was found to be 314 nM; in assay [2], 857 nM; in assay [3], 6900 nM; in assay [4] it was 4260 nM; in assay [5], 291 nM.
With `COc1ccc(CCN2CCCc3ccccc3C2)cc1Cl`, the Ki in assay [1], in assay [2], in assay [3], in assay [4] and in assay [5] was > 10000 nM in each case.
In the case of `COc1cc2c(cc1OC)Cc1ccccc1CCCN(C)CC2`, the inhibitory constant (Ki) came out at 510 nM in assay [1]; 1030 nM in assay [2]; 14800 nM in assay [3]; 5050 nM in assay [4]; 579 nM in assay [5].
As to `COc1ccc2c(c1)CCCN1CCCc3ccccc3C21` (stereo unspecified), the Ki in assay [1], in assay [2], in assay [3], in assay [4] and in assay [5] was > 10000 nM each time.
